Screening data from PubChem BioAssay.
KCNK9 inh = KCNK9 potassium channel inhibitors, primary screen, HEK293 cells, thallium flux; FluxOR thallium flux fluorescence; hits give low values; B-score at 10 µM; 310,000 compounds, 1.2% hits; AID 488922, 2010;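 active means ratio B-score over 3 SD below the library mean, with starting fluorescence within 5 SD of its mean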;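 further: negative B-score means less thallium flux so channel inhibition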
hERG rescue = hERG rescue from dofetilide block, primary screen, cell-based, CHO-hERG, FluxOR thallium flux, dofetilide IC70 | Voltage-gated inwardly rectifying potassium channel KCNH2 (Homo sapiens), Q12809 | dofetilide IC70 present | activation (rescue from dofetilide block), less the hit threshold, % at 10 µM | 310,000 compounds, 0.51% hits;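 active means activation above the mean of controls blocked by dofetilide plus 5 SD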;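 further: thallium influx through hERG after potassium depolarization seen as dye fluorescence rise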
KCNK3 block = human KCNK3 channel inhibitors, primary screen, CHO cells, FluxOR thallium flux, B-score; 340,000 compounds, 0.84% hits; B-score at 10 µM; Potassium channel subfamily K member 3 (Homo sapiens), O14649; FluxOR fluorescence; hits give low values;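 active means B-score under library mean minus 4 SD, starting fluorescence ratio at most library mean plus 5 SD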;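 further: more negative B-score means stronger inhibition of thallium flux through KCNK3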
Target sequence (O14649 whole entry, looked up): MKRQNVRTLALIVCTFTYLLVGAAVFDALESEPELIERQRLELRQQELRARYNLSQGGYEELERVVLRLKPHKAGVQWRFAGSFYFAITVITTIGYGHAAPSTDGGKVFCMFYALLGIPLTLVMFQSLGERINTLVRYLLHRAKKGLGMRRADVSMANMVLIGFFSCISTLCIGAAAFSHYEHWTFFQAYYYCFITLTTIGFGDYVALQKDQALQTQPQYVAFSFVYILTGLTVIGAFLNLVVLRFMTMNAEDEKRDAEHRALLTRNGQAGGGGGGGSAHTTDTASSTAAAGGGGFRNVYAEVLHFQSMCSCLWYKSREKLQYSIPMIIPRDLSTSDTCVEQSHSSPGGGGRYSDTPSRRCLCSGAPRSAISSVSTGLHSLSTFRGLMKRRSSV
KCNQ1 act = potentiators or activators of KCNQ1 channel, primary screen, cell-based, thallium flux, high-throughput | B-score at 10 µM | 310,000 compounds, 0.35% hits | CHO-K1 KCNQ1, thallium flux FluxOR fluorescence; hits give high values | AID 2648, 2010;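 active means fluorescence ratio B-score, a plate-corrected score, at least three library SD, with initial intensity B-score within 5 SD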
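Test system: CHO-K1 cells stably expressing KCNQ1 / Medium: assay buffer / Also added: depolarizing K+/Tl+ stimulus, K2SO4 and Tl2SO4 each 12.5 mM in 5x stock / Incubation: 90 min dye loading and 20 min compound exposure, both at room temperature / Signal: thallium influx via FluxOR fluorescence, kinetic imaging / Evaluation: B score of baseline-normalized fluorescence ratio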
Kir21 block = inhibitors of mouse Kir2.1 inward-rectifier potassium channel; AID 1672, 2009; Inward rectifier potassium channel 2 (Mus musculus), P35561; 310,000 compounds, 0.85% hits; HEK293-Kir2.1, FluxOR thallium flux fluorescence; hits give low values; B-score at 10 µM;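 active means fluorescence ratio B-score at or below minus 3 SD of library scores, with starting-brightness B-score within 2 SD, cut at about -4.2 in these data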;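 further: channel flux triggered by added potassium and thallium sulfate stimulus; B-score of peak minus minimum fluorescence over baseline after thallium stimulus; more negative B-score means stronger Kir2.1 block with less thallium influx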
KCNQ1 block = inhibitors of human KCNQ1 channel, primary screen, cell-based, thallium flux, high-throughput; 310,000 compounds, 1.3% hits; AID 2642, 2010; Potassium voltage-gated channel subfamily KQT member 1 (Homo sapiens), P51787; B-score at 10 µM; CHO-K1 KCNQ1, FluxOR thallium flux fluorescence; hits give high values;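 active means compounds whose thallium flux B-score, printed positive for inhibition, exceeds three library SD while starting fluorescence stays within three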;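 further: channel opened by potassium depolarization with thallium stimulus after 20 min compound exposure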
KCNK9 inh conf = KCNK9 potassium channel inhibitors, confirmation, HEK293 cells, thallium flux, duplicate; shares compounds with KCNK9 inh; FluxOR thallium flux fluorescence; 4,900 compounds, 43% hits; inhibition, % at 10 µM; AID 492992, 2010;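 active means thallium signal inhibited by more than 5 SD of the compound-free buffer control wells, on both duplicate plates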;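 further: 0% = assay buffer control wells without compound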
Kir2-1 spec = mouse Kir2.1 channel inhibition, confirmation, selectivity assay for KCNK9 modulator project, cell-based, HEK293, thallium flux; shares compounds with KCNK9 inh; 4,900 compounds, 4% hits; inhibition, % at 10 µM; Kir2.1 cells, FluxOR thallium flux fluorescence;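 active means thallium signal drop more than 5 SD beyond the mean of the no-compound control wells, seen in both duplicate plates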;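 further: signal is fluorescence rise after thallium addition divided by baseline fluorescence; plate controls were assay buffer only for no effect and full block by chlorpromazine control for full effect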
HEK293 Tl ctr = thallium flux in non-induced HEK293 cells, confirmation, counter-screen for KCNK9 inhibitor project, cell-based, second counter screen, non-induced KCNK9-HEK293; shares compounds with KCNK9 inh; FluxOR thallium flux; inhibition, % at 10 µM; 4,900 compounds, 40% hits; AID 492997, 2010;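 active means thallium signal drop beyond 5 SD of the untreated control mean, on both duplicate plates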;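 further: plate controls were buffer only IC0 wells for no effect and SID17386958 at its maximal inhibitory level for full effect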
Active calls of the source: *; i = inactive; . = no result given. Only some compounds are listed: those with a hit (about 3.7% of all), similar ones and a draw of the others.

SMILES | KCNK9 inh | hERG rescue | KCNK3 block | KCNQ1 act | Kir21 block | KCNQ1 block | KCNK9 inh conf | Kir2-1 spec | HEK293 Tl ctr
OCCNc1ncnc2c1c(-c1ccccc1)c(-c1ccccc1)n2Cc1ccco1 | i | -20.4 | i | i | 0.61 | i | . | . | .
O=C(NCCNc1ccc([N+](=O)[O-])cc1C(F)(F)F)c1cccc(F)c1 | i | -4.7 | i | i | -1.49 | i | i | i | i
COc1cc(Cl)c(C)cc1NC(=O)CSc1cc(Cl)ccc1Cl | -9.78* | -24.9 | i | i | -0.34 | i | 56.0%* | i | 43.5%*
COc1ccc(C(=O)C2CCCN(C(=O)c3cccs3)C2)cc1F (stereo not drawn) | i | -12.8 | i | i | -1.29 | i | i | i | i
CN1CCC=C(C(=O)N2c3ccccc3Sc3ccc(Cl)cc32)C1 | i | -5.9 | i | i | -3.06 | i | . | . | .
Cc1ccc(-c2csc3nc(SCC(=O)N(C)C)n(Cc4ccccc4)c(=O)c23)cc1 | -9.51* | -13.5 | i | i | 0.51 | i | 49.5%* | i | 28.0%*
COCCN=c1scc(-c2cc(OC)ccc2OC)n1/N=C/c1c[nH]c2ccccc12 | i | -13.8 | i | i | 1.25 | i | i | i | i
Cc1ccc(S(=O)(=O)N2CCN(C3CC(=O)N(Cc4ccccc4)C3=O)CC2)cc1C (stereo not drawn) | i | -5.6 | i | i | 0.9 | i | . | . | .
CC(C)(C)C(=O)Nc1nnc(SCC(=O)Nc2nccs2)s1 | i | -5.0 | i | i | 0.03 | i | . | . | .
O=C(Cc1ccccc1)NC1CCN(C(=O)c2ccc([N+](=O)[O-])cc2)CC1 | i | -2.8 | i | i | 0.95 | i | . | . | .
CCOC(=O)c1cc(C#N)c(SCc2cccc3ccccc23)nc1C | i | -6.6 | i | i | 0.57 | i | . | . | .
Cc1ccc(NC(=O)Nc2ccc3c(c2)CCC3)cc1 | i | -10.9 | i | i | -0.4 | i | . | . | .
O=C(NCCNc1ccc([N+](=O)[O-])cc1C(F)(F)F)c1ccccc1 | i | -8.0 | i | i | -0.98 | i | i | i | i
O=C(/C=C/c1ccccc1)NC(NC(=S)Nc1ccc(Cl)cc1Cl)C(Cl)(Cl)Cl (stereo not drawn) | i | -12.8 | i | i | -0.25 | i | i | i | i
COC(=O)c1sccc1NC(=O)c1c(Cl)cnn1C | i | -6.9 | i | i | -1.79 | i | . | . | .
COc1ccc2c(c1)-c1c(ssc1=S)C(C)(C)N2C(=O)CSC1=NCCS1 | -11.7* | -10.7 | i | i | -0.03 | i | 46.5%* | i | 38.0%*
COc1ccccc1/C=C/C=C(\C#N)C(=O)NC(C)c1ccccc1 (stereo not drawn) | i | -8.6 | i | i | -0.07 | i | i | i | i
O=C(CN1CCC(C(=O)c2ccc(F)cc2)CC1)Nc1ccccc1Cl | i | -8.7 | i | i | 1.14 | i | . | . | .
